We go through one compound from ChEMBL document CHEMBL4619773, “Chemoreactive-Inspired Discovery of Influenza A Virus Dual Inhibitor to Block Hemagglutinin-Mediated Adsorption and Membrane Fusion” (J Med Chem, 2020).

Activity calls are given as the source filed them. The rule behind the calls is not given here. Where only a bound is given, the exact number is not on record here.

The term AUC(0-t) denotes exposure summed from dosing to a finite time, without extrapolation to infinity. The term IC50 denotes the point on the concentration scale where inhibition reaches its midpoint. A word on the Kd: it is the constant that tells how readily two partners part at equilibrium.

Data set [1] concerns Influenza A virus. In words: Antiviral activity against Influenza A virus (A/Puerto Rico/8/1934(H1N1)) infected in Kunming mouse assessed as decrease in lung TNFalpha level at 20 to 40 ug/day dosed intranasally starting 4 hrs after viral challenge and continued for 4 days by ELISA. Type of data set: functional, organism-based. The method, boiled down:
(§1)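 Four-week-old female Kunming mice received PR8 intranasally (500 PFU/mouse in 40 µL PBS) and were then dosed once daily orally or intranasally. Lungs were collected on day 4, and TNF-α and IL-6 in lung tissue were measured by ELISA.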

Data set [2] concerns Influenza A virus. In words: Antiviral activity against Influenza A virus (A/Puerto Rico/8/1934(H1N1)) infected in MDCK cells pre-incubated for 1 hr before assay and incubated for 3 days by crystal violet staining based plaque assay. It counts as functional, organism-based. An outline of the steps: (§2)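 Confluent MDCK monolayers were exposed to 10-fold serial virus dilutions for 1 h at 37 °C, then washed. The overlay was DMEM with 1.5% agarose, 0.02% DEAE-dextran and 1 µg/ml TPCK-trypsin. After 3 days at 37 °C in 5% CO2, cells were fixed with 0.05% glutaraldehyde, stained with 1% crystal violet in 20% ethanol, and plaques were counted.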

A short description of data set [3]: Toxicity in Kunming mouse assessed as effect on creatinine level at 5 to 10 mg/kg/day, po for 7 days. It counts as organism-based. Conditions: in vivo, 168 h. The method, boiled down:
(§3)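 Male Kunming mice (20–25 g) received compound orally at 5 or 10 mg/kg/day, suspended in 0.5% sodium carboxymethyl cellulose, once daily for 7 days; controls received vehicle. Serum was collected under isoflurane 24 h after the last dose. AST, ALT, CR, BUN, LDH, CK and CK-MB were measured with commercial kits.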

Data set [4] in a line: Toxicity in Influenza A virus (A/Puerto Rico/8/1934(H1N1)) infected Kunming mouse assessed as induction of body weight loss at 20 to 40 ug/day dosed intranasally starting 4 hrs after viral challenge and continued for 7 days by plaque assay. Type of data set: organism-based. The following applies: in vivo, inhaled_or_intranasal.
Data set [5] is described as follows: AUC (0 to t) in mouse at 0.5 mg/kg, iv administered as single dose. Type of data set: ADME, organism-based. The following applies: in vivo. An outline of the steps: (§4)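 Male Kunming mice (20-25 g) and male Sprague Dawley rats (180-220 g) were fasted 12 h before dosing. Oral dosing was by gavage as a suspension in 0.5% sodium carboxymethyl cellulose; iv dosing was via tail vein in PEG400. Serial plasma samples were taken to 24 h, protein-precipitated with acetonitrile plus N-CH3 internal standard, and quantified by LC-MS/MS (n=3). Bioavailability = AUCoral/AUCiv.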

The nature of data set [6]: Metabolic stability in rat liver microsomes at 2 uM after 60 mins. It counts as ADME, Microsome. The following applies: read-out: Stability. An outline of the steps:
(§5)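 Mouse, rat or human liver microsomes (final 0.5 mg/mL protein) were preincubated with an NADPH-regenerating system in 50 mM Tris-HCl pH 7.4 at 37 °C for 5 min. Compound was added at 2 µM final and incubated at 37 °C; NADPH-free incubations served as controls. Reactions were quenched with acetonitrile plus internal standard at 60 min. Percent remaining was measured by LC-MS/MS (n=3).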
A general note: Microsomes from liver hold many membrane-bound enzymes, among them those of drug oxidation.

Data set [7] has as its system Influenza A virus. In words: Antiviral activity against Influenza A virus (A/Aichi/2/1968(H3N2)) infected in MDCK cells incubated for 3 days by crystal violet staining based plaque assay. It counts as functional, organism-based. Conditions: 72 h. An outline of the steps:
as §2

Data set [8] concerns Influenza A virus. In words: Antiviral activity against Influenza A virus (A/Puerto Rico/8/1934(H1N1)) infected in MDCK cells incubated for 3 days by crystal violet staining based plaque assay. Type of data set: functional, organism-based. Conditions: 72 h. The method, boiled down:
as §2

For data set [9], the system named is Influenza A virus H3N2. In words: Antiviral activity against Influenza A virus H3N2 (A/swine/Minnesota/02719/2009) infected in MDCK cells by HA assay. Type of data set: functional, organism-based. The method, boiled down: (§6)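 MDCK cells were infected at high moi (≈3.0 PFU/cell). Virus-containing supernatants were serially diluted 2-fold and mixed with an equal volume of 1% chicken red blood cells. After 60 min at 4 °C, wells were scored for button sedimentation versus opaque agglutination to give titers.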

Data set [10] deals with Influenza A virus. The data set is described as follows: Antiviral activity against Influenza A virus (A/Puerto Rico/8/1934(H1N1)) infected in Kunming mouse assessed as decrease in lung IL6 level at 5 to 10 mg/kg/day, po starting 4 hrs after viral challenge and continued for 4 days by ELISA. Type of data set: functional, organism-based. An outline of the steps:
as §1

Data set [11] in a line: Toxicity in Kunming mouse assessed as effect on AST level at 5 to 10 mg/kg/day, po for 7 days. Type of data set: organism-based. The following applies: in vivo, 168 h. The method, boiled down:
as §3

Data set [12] has as its target Hemagglutinin (Influenza A virus (A/Puerto Rico/8/1934(H1N1)), UniProt P03452). In words: Binding affinity to Influenza A virus (A/Puerto Rico/8/1934(H1N1)) Hemagglutinin at 1.5625 to 50 uM by SPR assay. Conditions: read-out: Kd. An outline of the steps:
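HA protein was immobilized on CM5 chips. Compound (50, […], 12.5, 6.25, 3.125, 1.5625 µM) was injected for 2 min, followed by a 10-min PBST wash and regeneration with 2 mM NaOH for 30 s. Runs were at 25 °C with 2 µl/s flow, using a blank HA-free reference channel. KD was obtained from kinetic fitting.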

Data set [13] can be described thus: AUC (0 to t) in mouse at 5 mg/kg, po administered as single dose. It counts as ADME, organism-based. The following applies: in vivo. The method, boiled down:
as §4

Data set [14] relates to Influenza A virus. The data set is described as follows: Antiviral activity against Influenza A virus (A/California/04/2009(H1N1)) infected in MDCK cells by HA assay. Type of data set: functional, organism-based. The method, boiled down: as §6
The target in data set [15] is Hemagglutinin (Influenza A virus (A/Puerto Rico/8/1934(H1N1))) (UniProt P03452). The data set is described as follows: Inhibition of conformational changes in Influenza A virus (A/Puerto Rico/8/1934(H1N1)) Hemagglutinin assessed as increase in retention amount of HA1 subunit on HA proteins at 25 to 50 ug/ml added before acidification incubated for 1 hr by conformational change inhibition assay. An outline of the steps:
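C-terminal biotinylated H1/PR8 HA (0.2 µg/ml) was captured on streptavidin plates for 1 h at RT. Compound (50, 25, 12.5 µg/ml) was added for 1 h, then 1 M acetate pH 5.25 for 20 min. 2.5 mM DTT was applied for 60 min to remove HA1 from postfusion HA. Retained HA1 was detected with anti-HA1 head antibody and HRP secondary, read as A450 with TMB.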

Data set [16] is described as follows: Toxicity in Kunming mouse assessed as effect on blood urea nitrogen level at 5 to 10 mg/kg/day, po for 7 days. Type of data set: organism-based. Conditions: in vivo, 168 h. The method, boiled down: as §3
The nature of data set [17]: Metabolic stability in human liver microsomes at 2 uM after 60 mins. Type of data set: ADME, Microsome. The following applies: read-out: Stability. The method, boiled down: as §5
The nature of data set [18]: Toxicity in Influenza A virus (A/Puerto Rico/8/1934(H1N1)) infected Kunming mouse assessed as induction of body weight loss at 5 to 10 mg/kg/day, po starting 4 hrs after viral challenge and continued for 7 days by plaque assay. Conditions: in vivo. It counts as organism-based.
The test system of data set [19] is Influenza A virus. In words: Antiviral activity against Influenza A virus (A/California/04/2009(H1N1)) infected in MDCK cells incubated for 3 days by crystal violet staining based plaque assay. Type of data set: functional, organism-based. Conditions: 72 h. The method, boiled down: as §2
The subject of data set [20] is Influenza A virus. The data set is described as follows: Antiviral activity against Influenza A virus (A/Puerto Rico/8/1934(H1N1)) infected in MDCK cells assessed as decrease in viral titers at 50 ug/ml pre-treated with virus before infection and measured 24 hrs post infection by HA assay. It counts as functional, organism-based. The method, boiled down: as §6
Data set [21] in a line: Selectivity index, ratio of CC50 for cytotoxicity in dog MDCK cells assessed as reduction in cell viability incubated for 48 hrs by crystal violet staining based assay to […] in dog MDCK cells assessed as reduction in cell viability incubated for 48 hrs by crystal violet staining based assay.
Data set [22] can be described thus: Elimination half life in mouse at 0.5 mg/kg, iv administered as single dose. It counts as ADME, organism-based. Conditions: in vivo, read-out: beta t1/2 (converted). An outline of the steps: as §4

Hemagglutinin (Influenza A virus (A/Puerto Rico/8/1934(H1N1))), sequence (P03452 whole entry, the tested form may be a part): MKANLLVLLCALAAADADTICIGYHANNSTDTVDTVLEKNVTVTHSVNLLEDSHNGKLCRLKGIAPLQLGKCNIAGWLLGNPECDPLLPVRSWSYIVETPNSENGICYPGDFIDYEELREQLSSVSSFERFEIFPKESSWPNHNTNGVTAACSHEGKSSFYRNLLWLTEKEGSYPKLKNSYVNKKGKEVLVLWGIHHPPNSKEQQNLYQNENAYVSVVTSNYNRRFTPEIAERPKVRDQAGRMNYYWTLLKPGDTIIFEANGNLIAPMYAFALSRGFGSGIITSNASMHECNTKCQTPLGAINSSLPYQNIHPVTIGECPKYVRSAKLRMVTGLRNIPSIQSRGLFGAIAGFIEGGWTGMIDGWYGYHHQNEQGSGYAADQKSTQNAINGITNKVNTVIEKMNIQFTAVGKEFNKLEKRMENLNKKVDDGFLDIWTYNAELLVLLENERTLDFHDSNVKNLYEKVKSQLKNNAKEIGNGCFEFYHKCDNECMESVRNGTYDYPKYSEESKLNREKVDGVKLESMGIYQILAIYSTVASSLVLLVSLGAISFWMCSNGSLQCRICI
Hemagglutinin (Influenza A virus (A/Puerto Rico/8/1934(H1N1)), UniProt P03452), sequence (P03452 whole entry): as the sequence (P03452 whole entry, the tested form may be a part) above

In the case of `CC(=O)c1cc(C)c(O)c(Cc2[nH]c3ccccc3c2Cc2c(O)c(C)cc(C(C)=O)c2O)c1O`, the outcome in data set [1], in [10] and in data set [20] was Active. Also, the Activity entry in data set [2] is “Dose-dependent effect”; in data set [3], “Non-Toxic”; in [4] it was “Non-Toxic”; in [9], “Dose-dependent effect”; in data set [11], “Non-Toxic”; in [14] it was “Dose-dependent effect”. Also, the Activity result in [16] and in data set [18] was “Non-Toxic” throughout. For the same compound, the AUC(0-t) in data set [5] was 269 ng·h/mL; in [13] it was 152 ng·h/mL. Besides, the remaining at 1 h, 2 µM in data set [6] stood at 36.6%; in data set [17], 71.6%. The IC50 in data set [7], in [8] and in [19] was less than 13 µg/mL in each case. Further, the Kd in data set [12] came to 6.3 µM. Besides, in data set [15], the inhibition result is “Active”. Besides, the “Ratio CC50/IC50” value in data set [21] is recorded as 55.8. Also, in [22], the half-life was 3.4 h.
